# STAT3 inh – IL-6 driven STAT3 reporter inhibitors, primary screen, U3A cells, luciferase, luminescence, MLSCN library | IL-6 STAT3-luciferase reporter; host cell line lacks STAT1 | inhibition, % at 5.5 µM | 190,000 tested, 0.89% active;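 active means inhibition above the mean inhibition across all screened compounds plus 3 SD, cut at about 44% in these data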;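 further: 0% = DMSO only wells and 100% = 100 µM nifuroxazide control wells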
# Lipid droplet – inhibitors of hepatocyte lipid droplet formation, primary screen, imaging, high-throughput imaging, BODIPY stain. AML12 mouse hepatocytes, oleate lipid droplets. inhibition, % at 6.5 µM. 240,000 tested, 0.4% active. AID 1656, 2009;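 active means lipid droplet intensity inhibited by at least 50%, with more than 500 cells counted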
#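 Assay system: AML12 mouse liver cells | Compound dosing: One dose, 6.5 µM compound | Read-out basis: Droplet intensity reduction, % inhibition | Measured by: Fluorescence imaging, 20x objective, two fields per well | Schedule: Overnight treatment with compound plus oleate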
# H9c2 TAG inh – inhibitors of triacylglycerol accumulation, primary screen, cell-based, uHTS, fluorescence, H9c2; H9c2 cells, Nile Red lipid (TAG) fluorescence; cells loaded with 200 µM oleic acid; inhibition, % at 12.5 µM; 230,000 tested, 0.66% active;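 active means pattern-corrected inhibition of lipid staining of at least 50% with the nuclear-stain viability signal not falling by more than 50%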;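 further: 0% = DMSO wells and 100% = triacsin C control wells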
# Platelet DG rel – inhibitors of platelet dense granule secretion, primary screen, cell-based, MLPCN, human platelets | human platelet-rich plasma, SFLLRN dense granule ATP release, luminescence | inhibition, %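 (compounds screened at 7.5 µM in platelet-rich plasma)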 | 300,000 tested, 0.22% active;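 active means mean replicate score, as percent of positive control, at or above 50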
# PPC-1+TRAIL kill – compounds killing PPC-1 cancer cells with TRAIL present, primary screen, TRAIL potentiator project, ATPLite luminescence, uHTS | PPC-1 cells + TRAIL, ATPLite viability luminescence | 220,000 tested, 0.41% active | cell killing (% activity), % at 4 µM or 5 µM;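 active means cell killing above 50% in the first pass at 4 µM, then a duplicate retest at 5 µM averaging 50% or more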;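 further: plate controls were cells with TRAIL plus DMSO for no effect and medium-only wells lacking cells for full effect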
# STAT1 blocker – STAT1 signaling inhibitors, primary screen, cell-based, HTS, luciferase reporter | NIH 3T3 STAT1-luciferase reporter, IFN-gamma, luminescence | inhibition, % at 5.5 µM | 200,000 tested, 0.35% active;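 active means inhibition above a set limit, the mean inhibition across all tested compounds plus 3 SD, cut at about 34% in these data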;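 further: 0% = IFN-gamma with DMSO and 100% = IFN-gamma with 300 µM nifuroxazide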
# Hep lipid conf – hepatocyte lipid droplet accumulation inhibitors, confirmation, imaging, AML12 mouse hepatocytes, single concentration, high-content | shares compounds with Lipid droplet | BODIPY lipid droplet imaging; droplets induced with 100 µM oleic acid | inhibition, % at 5.2 µM | 870 tested, 65% active;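 active means inhibition of lipid droplet metric at least 50%, with more than 300 cells in each of four replicates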;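 further: plate controls were DMSO with oleic acid for no effect and 5 µM Triacsin-C for full effect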
# AML12 tox img – AML12 hepatocyte cytotoxicity, counter-screen for hepatic lipid droplet formation project, imaging, DAPI nuclear morphology imaging; shares compounds with Lipid droplet; AML12 mouse hepatocytes; active compounds read high; cells fed 100 µM oleate overnight; z-score at 5 µM; 870 tested, 3% active; AID 463200, 2010; in the data active means z-score above about 6.3;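 further: compound exposure lasted overnight at 37 °C before fixation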
# AML12 tox conf – AML12 hepatocyte cytotoxicity, confirmation, cytotoxicity control for hepatic lipid droplet formation project, cell-based, single concentration; shares compounds with Lipid droplet; AML12 mouse hepatocyte viability, ATP luminescence; cells loaded with 100 µM oleic acid; cytotoxicity, % at 50 µM; 530 tested, under 10 active; AID 463219, 2010;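 active means cytotoxicity above 50% in each of four replicates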;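 further: compound exposure lasted overnight at 37 °C before the ATP read; 0% = DMSO-treated cells and 100% = wells with no cells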
# Active calls of the source: *; . = not tested or not shown. A selection: hits, their analogues and other compounds. The true share with any hit is near 1.5%.
SMILES,STAT3 inh,Lipid droplet,H9c2 TAG inh,Platelet DG rel,PPC-1+TRAIL kill,STAT1 blocker,Hep lipid conf,AML12 tox img,AML12 tox conf
CC1CCc2nc(NC(=O)c3cc(C(C)(C)C)nn3C)sc2C1 (stereo unspecified),.,-35,24,5,7,.,.,.,.
CN(CCN1CCOCC1)C(=O)C1CCC(=O)N(Cc2ccc(Cl)cc2)C1 (stereo unspecified),.,.,-3,.,.,.,.,.,.
CCCCOc1ccc(C(C)NC(=O)CCS(=O)(=O)Cc2ccc(C)cc2)cc1 (stereo unspecified),-9,52*,29,4,-3,-2,103*,-0.15,.
Cc1cccc(CN2C(=O)N/C(=C/c3cc(C)n(-c4cc(C)ccn4)c3C)C2=O)c1,6,81*,33,5,44,-4,105*,-0.23,7
COc1ccccc1N1CCN(C(=O)CSc2nc3ccccc3nc2N2CCC(C)CC2)CC1,.,52*,.,-3,.,.,26,0.4,.
CC(C)(C)C(=O)Nc1nc2c(s1)COc1ccccc1-2,7,55*,46,-2,11,-9,106*,-0.72,0
COc1cc(CN2C[C@@H](CO)O[C@@H](n3cnc4c(NCc5ccncc5)ncnc43)C2)cc(OC)c1OC,.,.,9,.,.,.,.,.,.
CC(C)(C)c1ccc(CC(=O)N2CCC2(C)C(=O)Nc2cnc3ccccc3c2)cc1 (stereo unspecified),.,.,-15,.,.,.,.,.,.
CC(C)CNC(=O)C1(C)CCCN1C(=O)C(C)(C)Oc1ccc(Cl)cc1 (stereo unspecified),.,.,10,.,.,.,.,.,.
Nc1ccn(CCCNCC(c2ccccc2)c2ccccc2)c(=O)n1,.,.,0,.,.,.,.,.,.
C[C@H]1CN([C@@H](C)CO)S(=O)(=O)c2ccc(Br)cc2O[C@H]1CN(C)C(=O)c1cccnc1,.,.,6,.,.,.,.,.,.
Oc1ccc(-c2cnc(-c3ccc(O)cc3)nc2)cc1,.,12,.,14,.,.,.,.,.
COCCN1C(=O)/C(=C/c2ccc(N3CCCC3)cc2C)SC1=S,-9,105*,-202,6,13,-1,105*,-0.08,.
CCCC(=O)N1CCCC(c2cc(C(=O)Nc3ccccc3)no2)C1 (stereo unspecified),.,.,-14,.,.,.,.,.,.
COc1cc(NC(=O)CN2CCCCCC2)cc(OC)c1,.,20,.,1,.,.,.,.,.
CCCCc1cc(=O)oc2cc(OCC(=O)N3CCc4ccccc43)ccc12,1,-2,1,0,41,-2,.,.,.
COc1ccc(C(=O)NC2CCCc3c2cnn3-c2cccc(C)c2C)o1 (stereo unspecified),.,50*,.,9,.,.,88*,-0.19,7
OCC[C@@H]1C[C@H](O)[C@@H](O)[C@]2(Cc3ccccc3O2)O1,.,62*,.,3,.,.,45,0.083,.
O=C(CSc1nc2ccccc2o1)Nc1nc(-c2ccccc2)c(-c2ccccc2)s1,-2,60*,.,-9,-8,-8,96*,-0.048,-12
COc1ccc(C(C(=O)NC(C)(C)C)N(Cc2ccccc2)C(=O)CCC(=O)Nc2cc(C)on2)cc1 (stereo unspecified),-4,66*,.,17,8,1,70*,-0.48,7
O=C(C1CCCCC1)N1C[C@@H](O)[C@H](n2cc(-c3ccc(F)cc3)nn2)C[C@@H]1c1ccc(Cl)cc1,.,.,-2,.,.,.,.,.,.
CC(=O)Oc1ccc2c(=O)c(N3C(=O)c4ccccc4C3=O)c(C)oc2c1,-4,1,.,9,30,9,.,.,.
O=C1C=CC(n2cc(F)c(=O)[nH]c2=O)O1 (stereo unspecified),.,.,23,.,.,.,.,.,.
CN(C)c1nc(N/N=C/c2c[nH]c3ccccc23)nc(N2CCOCC2)n1,-26,131*,138,14,10,14,86*,22*,.
CCn1c(=O)n(CC)c2cc(N)ccc21,-1,54*,-5,0,-4,-6,23,-0.51,.
SMILES,STAT3 inh,Lipid droplet,H9c2 TAG inh,Platelet DG rel,PPC-1+TRAIL kill,STAT1 blocker,Hep lipid conf,AML12 tox img,AML12 tox conf
COc1cccc(OC)c1Nc1nc(C)nc2c1nnn2Cc1ccccc1Cl,5,2,12,-24,9,7,.,.,.
N/C(Cc1ccc(Cl)cc1Cl)=N\OC(=O)c1ccc(Br)o1,.,57*,3,-3,19,.,2,-0.22,.
CCC(C)(C)NC(=O)C(c1ccc(OC)cc1)N(Cc1ccccc1)C(=O)CCC(=O)Nc1cc(C)on1 (stereo unspecified),.,54*,.,13,.,.,92*,-0.42,9
CCOc1ccc(CCNC(=O)c2c(C)nn(-c3ccccc3)c2Cl)cc1OCC,.,52*,38,1,.,.,72*,-0.47,8
CCOc1ccc(C(=O)OCC(=O)Nc2cc(C)on2)cc1OCC,-4,80*,.,1,24,14,106*,-0.18,11
COCCCNC(=O)Cn1c(=O)n(CC(=O)NCCc2ccc(OC)c(OC)c2)c(=O)c2sccc21,0,4,7,-7,13,2,.,.,.
COc1ccc(S(=O)(=O)N2CCOCC2)cc1NC(=O)c1ccccc1C,.,51*,15,-5,.,.,-13,-0.58,.
COCCNc1nc(NCc2ccc(C(C)C)cc2)c2sccc2n1,.,.,-4,.,.,.,.,.,.
COc1ccc(OC)c(/C=N/NC(=O)c2[nH]ncc2Br)c1,.,.,8,10,10,.,.,.,.
O=C(NCc1cccs1)C1CCC(CNS(=O)(=O)c2cccs2)CC1 (stereo unspecified),-2,52*,1,-43,6,-3,47,-0.91,.
CC1=NN(c2ccccc2)C(=O)/C1=C/N(C)C,.,25,-8,9,27,.,.,.,.
CCOC(=O)COc1ccc(S(=O)(=O)NCc2cccnc2)cc1,6,21,.,7,-3,6,.,.,.
Cn1cc(S(=O)(=O)N2CCCC2)cc1C(=O)NCc1ccccc1,.,-1,9,1,.,.,.,.,.
O=c1[nH]c(-c2cccnc2)nc2sc(-c3ccccc3)cc12,11,-1,47,0,20,-19,.,.,.
